According to ChEMBL document CHEMBL1765066, “Role of metalation in the topoisomerase IIα inhibition and antiproliferation activity of a series of α-heterocyclic-N4-substituted thiosemicarbazones and their Cu(II) complexes” (J Med Chem, 2011):
The source made the active and inactive calls. No cut-off for these calls is given here.

Tests used:
[1] = target: T1, DNA topoisomerase 2-alpha (Homo sapiens, UniProt P11388); test: Inhibition of human topoisomerase 2 alpha-mediated relaxation of supercoiled pHOT DNA after 30 mins by agarose gel electrophoresis
T1 sequence (P11388 whole entry): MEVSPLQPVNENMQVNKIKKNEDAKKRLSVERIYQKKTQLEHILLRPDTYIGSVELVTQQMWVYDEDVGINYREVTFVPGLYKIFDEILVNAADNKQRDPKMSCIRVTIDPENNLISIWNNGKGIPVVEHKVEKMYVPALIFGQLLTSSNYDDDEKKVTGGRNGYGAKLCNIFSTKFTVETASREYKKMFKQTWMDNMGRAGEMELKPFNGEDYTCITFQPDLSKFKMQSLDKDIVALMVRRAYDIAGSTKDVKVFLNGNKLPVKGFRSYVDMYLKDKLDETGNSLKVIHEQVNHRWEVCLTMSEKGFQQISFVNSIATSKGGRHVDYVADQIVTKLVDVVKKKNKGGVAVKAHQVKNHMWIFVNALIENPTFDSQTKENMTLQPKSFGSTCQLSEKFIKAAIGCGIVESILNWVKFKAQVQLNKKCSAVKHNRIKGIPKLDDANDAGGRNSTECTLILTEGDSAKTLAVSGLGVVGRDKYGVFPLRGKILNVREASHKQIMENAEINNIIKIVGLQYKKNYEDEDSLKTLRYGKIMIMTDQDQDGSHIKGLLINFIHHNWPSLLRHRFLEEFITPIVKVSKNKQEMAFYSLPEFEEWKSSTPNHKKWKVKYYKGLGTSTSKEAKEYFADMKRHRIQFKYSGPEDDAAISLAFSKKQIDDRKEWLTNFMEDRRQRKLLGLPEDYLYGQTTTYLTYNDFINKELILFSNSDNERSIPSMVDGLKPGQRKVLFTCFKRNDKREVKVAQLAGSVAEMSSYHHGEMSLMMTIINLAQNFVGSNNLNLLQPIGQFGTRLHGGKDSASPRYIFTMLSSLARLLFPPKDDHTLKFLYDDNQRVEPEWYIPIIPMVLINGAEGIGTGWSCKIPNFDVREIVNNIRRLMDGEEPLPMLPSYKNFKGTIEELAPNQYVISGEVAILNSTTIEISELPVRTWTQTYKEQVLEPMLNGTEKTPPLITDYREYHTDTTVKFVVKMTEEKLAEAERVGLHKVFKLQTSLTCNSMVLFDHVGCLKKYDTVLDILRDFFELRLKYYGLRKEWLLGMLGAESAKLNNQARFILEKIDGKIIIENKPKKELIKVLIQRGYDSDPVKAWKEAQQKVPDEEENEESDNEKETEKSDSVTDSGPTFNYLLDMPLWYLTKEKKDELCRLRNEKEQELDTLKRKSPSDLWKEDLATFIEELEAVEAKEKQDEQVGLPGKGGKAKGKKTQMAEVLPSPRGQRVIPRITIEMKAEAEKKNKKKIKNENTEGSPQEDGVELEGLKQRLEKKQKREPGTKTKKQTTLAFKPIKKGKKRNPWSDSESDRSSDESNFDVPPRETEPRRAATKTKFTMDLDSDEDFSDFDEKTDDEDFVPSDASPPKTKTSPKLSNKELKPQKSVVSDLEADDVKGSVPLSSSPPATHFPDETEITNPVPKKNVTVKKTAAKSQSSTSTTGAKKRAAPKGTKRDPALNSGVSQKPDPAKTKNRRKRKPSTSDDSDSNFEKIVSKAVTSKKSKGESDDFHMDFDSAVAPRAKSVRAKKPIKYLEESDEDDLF

[2] = target: T1, DNA topoisomerase 2-alpha; test: Inhibition of human topoisomerase 2 alpha-mediated relaxation of supercoiled pHOT DNA at 100 uM after 30 mins by agarose gel electrophoresis
Method in brief: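 Single-concentration gel run at 100 μM drug, added from DMSO stock. Commercial human topo IIα (~2 units) with supercoiled pHOT DNA in reaction buffer (20 μL final), 37 °C for 30 min. The reaction was stopped with SDS plus proteinase K (37 °C, 15 min) and electrophoresed on 1% agarose (5 h, 5 V/cm). Gels were ethidium bromide pre- or post-stained and scored for supercoiled, relaxed and linear DNA.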

SK-BR-3 = test: Growth inhibition against human SK-BR-3 cells after 24 hrs by MTT assay; assay type: functional; conditions: SK-BR-3, 24 h
Method in brief: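 SK-BR-3 cells in DMEM:F-12 (1:1) with 10% fetal calf serum, L-glutamine, nonessential amino acids and penicillin/streptomycin were seeded at 20 000 cells/well overnight. Drug was added in fresh medium (500 μM to 10 nM) for 24 h at 37 °C/5% CO2. MTT was added for 3 h, detergent solubilization ran overnight at room temperature, then absorbance was read. Values were normalized to untreated wells; GI50 from a sigmoidal fit; triplicate.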

Question: How did the IC50 [1] turn out when `C/N=C(\S)N/N=C(\C)c1cnccn1` was run?
Answer: > 100 µM

Question: What about the inhibition [2] of the same compound?
Answer: inactive

Question: What about the GI50 (SK-BR-3) of the same compound?
Answer: 7.9 µM

Question: What does the source list for `CCNC(=S)N/N=C/c1ccccn1`?
Answer: IC50 [1]: 94 µM; inhibition [2]: Active; GI50 (SK-BR-3): 6.3 µM

Question: Which results are given for `C=CCNC(=S)N/N=C(\C)c1ccccn1`?
Answer: IC50 [1]: > 100 µM; inhibition [2]: inactive; GI50 (SK-BR-3): 6.1 µM

Question: With `CCNC(=S)N/N=C(\C)c1ccccn1` as the compound, how does the IC50 [1] read?
Answer: 79 µM

Question: And the inhibition [2]?
Answer: Active

Question: What about the GI50 (SK-BR-3) of the same compound?
Answer: 5.9 µM

Question: `S=C(N/N=C/c1ccccn1)N1CCCC1` was tested. Which IC50 [1] did it give?
Answer: > 100 µM

Question: What about the inhibition [2] of the same compound?
Answer: inactive

Question: What about the GI50 (SK-BR-3) of the same compound?
Answer: 4.3 µM

Question: What does the source list for `CNC(=S)N/N=C(\C)c1ccccn1`?
Answer: IC50 [1]: 92 µM; inhibition [2]: Active; GI50 (SK-BR-3): 5.5 µM

Question: Which results are given for `CNC(=S)N/N=C/c1ccccn1`?
Answer: IC50 [1]: 76 µM; inhibition [2]: Active; GI50 (SK-BR-3): 7.1 µM

Question: For `CC(C)NC(=S)N/N=C/c1ccccn1`, which IC50 [1] is on record?
Answer: > 100 µM

Question: And the inhibition [2]?
Answer: inactive

Question: And the GI50 (SK-BR-3)?
Answer: 7.7 µM

Question: `C=CCNC(=S)N/N=C/c1ccccn1` was tested. Which IC50 [1] did it give?
Answer: > 100 µM

Question: And the inhibition [2]?
Answer: inactive

Question: What about the GI50 (SK-BR-3) of the same compound?
Answer: 8.1 µM

Question: Which IC50 [1] does the source give for `N/C(S)=N/N=C/c1ccccn1` here?
Answer: > 100 µM

Question: What about the inhibition [2] of the same compound?
Answer: inactive

Question: And the GI50 (SK-BR-3)?
Answer: 7.4 µM

Question: Which IC50 [1] does the source give for `S=C(NCc1ccccc1)N/N=C/c1ccccn1` here?
Answer: > 100 µM

Question: What about the inhibition [2] of the same compound?
Answer: inactive

Question: What about the GI50 (SK-BR-3) of the same compound?
Answer: 4.6 µM
